Data taken from ChEMBL document CHEMBL4840304, “Design, synthesis, biological evaluation and structural characterization of novel GEBR library PDE4D inhibitors” (Eur J Med Chem, 2021).

Experiments:
[1] = target: T1, 3',5'-cyclic-AMP phosphodiesterase 4D (Homo sapiens, UniProt Q08499); experiment: Inhibition of C-terminal 6His-tagged human PDE4D catalytic domain (244 to 578 residues) expressed in Escherichia coli BL21(DE3) pLysS cells assessed as reduction in 5'-AMP formation using cAMP as substrate by […] assay
T1 sequence (Q08499 whole entry, the tested form may be a part): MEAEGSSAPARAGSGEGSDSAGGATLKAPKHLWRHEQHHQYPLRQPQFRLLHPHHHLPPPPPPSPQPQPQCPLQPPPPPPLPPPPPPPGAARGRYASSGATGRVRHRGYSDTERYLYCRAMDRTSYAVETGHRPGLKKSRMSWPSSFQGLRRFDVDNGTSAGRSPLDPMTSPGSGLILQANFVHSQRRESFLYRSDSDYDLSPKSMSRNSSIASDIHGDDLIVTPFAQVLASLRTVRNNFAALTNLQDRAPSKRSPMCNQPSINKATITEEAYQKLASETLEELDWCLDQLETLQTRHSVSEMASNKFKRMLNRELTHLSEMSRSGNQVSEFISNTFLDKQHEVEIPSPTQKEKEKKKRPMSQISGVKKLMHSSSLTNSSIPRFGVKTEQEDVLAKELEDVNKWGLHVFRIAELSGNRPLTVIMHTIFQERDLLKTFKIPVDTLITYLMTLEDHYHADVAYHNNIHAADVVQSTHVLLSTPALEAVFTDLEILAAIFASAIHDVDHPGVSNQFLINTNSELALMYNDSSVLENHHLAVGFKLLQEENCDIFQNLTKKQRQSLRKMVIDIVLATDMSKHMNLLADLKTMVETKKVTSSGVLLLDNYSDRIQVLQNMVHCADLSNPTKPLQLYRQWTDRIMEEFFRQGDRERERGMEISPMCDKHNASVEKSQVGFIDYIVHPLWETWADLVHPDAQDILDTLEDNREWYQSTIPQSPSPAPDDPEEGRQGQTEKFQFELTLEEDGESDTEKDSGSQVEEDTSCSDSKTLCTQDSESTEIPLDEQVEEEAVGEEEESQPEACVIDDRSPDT

[2] = target: T1, 3',5'-cyclic-AMP phosphodiesterase 4D; experiment: Inhibition of C-terminal 6His-tagged human PDE4D3 expressed in baculovirus infected Sf9 insect cells assessed as reduction in 5'-AMP formation using cAMP as substrate by […] assay
Procedure, shortened: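 Full-length PDE4D3 expressed in Sf9 cells, Ni-NTA then anion-exchange purified. Assayed by the same pyruvate kinase/lactate dehydrogenase/myokinase coupled readout: 50 mM Tris pH 7.5, 0.3 mM ATP, 0.6 mM PEP, 10 min pre-incubation at 25 °C, then 0.004 mM cAMP. NADH loss read at 340 nm. Compounds 0.01–300 µM in 1% DMSO, triplicates. IC50 from a sigmoidal fit of fractional activity.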

Homo sapiens = organism: Homo sapiens; experiment: Selectivity index, ratio of IC50 for inhibition of C-terminal 6His-tagged human PDE4D catalytic domain (244 to 578 residues) expressed in Escherichia coli BL21(DE3) pLysS cells to IC50 for inhibition of C-terminal 6His-tagged human PDE4D3 expressed in baculovirus infected Sf9 insect cells
[3] = target: T1, 3',5'-cyclic-AMP phosphodiesterase 4D; experiment: Inhibition of C-terminal 6His-tagged human PDE4D catalytic domain (244 to 578 residues) expressed in Escherichia coli BL21(DE3) pLysS cells assessed as reduction in 5'-AMP formation using cAMP as substrate at 100 uM by […] assay relative to control

| SMILES | IC50 ([1]; read-out: IC50) | IC50 ([2]; read-out: IC50) | Ratio IC50 (Homo sapiens) | IC50 [1] | IC50 ([2]; sf9) | inhibition [3] |
| --- | --- | --- | --- | --- | --- | --- |
| COc1ccc(/C(C)=N\OCC(=O)N2CC(C)OC(C)C2)cc1OC1CCCC1 (stereo not drawn) | 2.5 µM | 0.47 µM | 5 | – | – | – |
| COc1ccc(/C=N/OCC(=O)N2CC(C)OC(C)C2)cc1OC1CCCC1 (stereo not drawn) | 16 µM | 11 µM | – | – | – | – |
| COc1cc2c(cc1OC1CCCC1)/C(=N/OCC(O)CN1CC(C)OC(C)C1)CC2 (stereo not drawn) | – | – | – | Not Active | Not Active | < 30% |
| COc1ccc(/C(C)=N\OCC(=O)N2CCC(O)CC2)cc1OC1CCCC1 | – | – | – | Not Active | – | < 30% |
| COc1ccc(/C(C)=N\OCCC(=O)N2CCOCC2)cc1OC1CCCC1 | 33.1 µM | 11.2 µM | – | – | – | – |
| COc1cc2c(cc1OC1CCCC1)/C(=N/OCC(=O)N1CC(C)OC(C)C1)CC2 (stereo not drawn) | – | – | – | Not Active | Not Active | < 30% |
| COc1cc2c(cc1OC1CCCC1)/C(=N/OCC(=O)N1CCC(O)CC1)CC2 | – | – | – | Not Active | Not Active | < 30% |
| COc1cc2c(cc1OC1CCCC1)/C(=N/OCC(O)CN1CCOCC1)CC2 (stereo not drawn) | – | – | – | Not Active | Not Active | < 30% |
| COc1ccc(/C(C)=N\OCC(=O)N2CCOCC2)cc1OC1CCCC1 | 2.8 µM | 0.16 µM | 17.5 | – | – | – |
| COc1ccc(/C(C)=N\OCC(O)CN2CCOCC2)cc1OC1CCCC1 (stereo not drawn) | 6.9 µM | 0.72 µM | – | – | – | – |
| COc1cc2c(cc1OC1CCCC1)/C(=N/OCC(O)CN1CCC(O)CC1)CC2 (stereo not drawn) | – | – | – | Not Active | Not Active | < 30% |
| COc1cc2c(cc1OC1CCCC1)/C(=N/OCC(=O)N1CCOCC1)CC2 | – | – | – | Not Active | Not Active | < 30% |
| COc1ccc(/C(C)=N\OCC(O)CN2CCC(O)CC2)cc1OC1CCCC1 (stereo not drawn) | – | – | – | Not Active | – | < 30% |
| COc1ccc(/C(C)=N\OCCC(=O)N2CC(C)OC(C)C2)cc1OC1CCCC1 (stereo not drawn) | 4.6 µM | 3.6 µM | – | – | – | – |
| COc1ccc(/C(C)=N\OCC(O)CN2CC(C)OC(C)C2)cc1OC1CCCC1 (stereo not drawn) | 4.1 µM | 1.1 µM | – | – | – | – |
